Source: PubChem (several laboratories)
V-ATPase pHluor: alters yeast V-ATPase proton transport | S. cerevisiae, pHLuorin cytosolic pH fluorescence | response, % at 10 µM | hit rate 0.37% among 350,000; in the data active means response mostly above about 7.3%, no sharp cut-off; inactive means mostly below about 5.4%; further: actives read high
ARFGAP1 inh: inhibits rat ARF GTPase activating protein 1; Q62848; Arfgap1-stimulated ARF1 GTP hydrolysis, GDP FP detection; inhibition, % at 16.5 µM; hit rate 0.26% among 360,000; AID 651572;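 active means inhibition above a per-plate limit, mean inhibition of low control wells plus 3 SD, cut at about 25% in these data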;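 further: 0% = DMSO wells with enzyme and 100% = wells lacking Arfgap1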
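Material: rat Arfgap1 catalytic domain, aa 1-136; also added: human ARF1(Δ1-17)-GTP substrate; compound dosing: one concentration, 16.5 µM, DMSO 1.26%; incubation: GTP hydrolysis reaction 2 h at 25 °C; measured by: Tracer-displacement fluorescence polarization with EDTA stop, 620/688 nm; evaluation: % inhibition from polarization; repeats: one replicate per compound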
Exocytosis inh: lytic granule exocytosis inhibition; hit rate 0.66% among 360,000; TALL-104 LAMP-1 surface exposure, flow cytometry; cells stimulated with thapsigargin and PMA; inhibition, % at 10 µM;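 active means inhibition above about 55%, limit read from the data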
NRP1-CendR mod: modulators of CendR peptide binding to human neuropilin-1. FAM-RPARPAR peptide binding to NRP-1, fluorescence polarization. AID 602438. inhibition, % at 25 µM. hit rate 0.85% among 360,000;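 active means inhibition or corrected inhibition above about 18%, plus a signal ratio from 0.5 to 1.5, limit read from the data, passing the limit was not always enough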
ASAP1 inh: inhibitors of human ASAP1 ArfGAP activity; inhibition, % at 16.5 µM; AID 624377; hit rate 0.19% among 360,000; Q9ULH1; ASAP1-stimulated ARF1 GTP hydrolysis, GDP FP detection; in the data active means inhibition above about 25%;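 further: 0% = vehicle with enzyme and substrate and 100% = no enzyme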
VATPase regulator: modulates yeast V-ATPase proton transport; shares compounds with V-ATPase pHluor; S. cerevisiae pHLuorin cytosolic pH; response, % at 10 µM; hit rate 2% among 980; AID 602197; in the data active means response above about 24%;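 further: plate controls were vehicle wells for no effect and positive control wells for full effect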
* hit, by the source's call; ? = inconclusive; . = no result shown. Compounds with a hit are over-represented: about 2.2% of the library has one in this group of screens.

SMILES	V-ATPase pHluor	ARFGAP1 inh	Exocytosis inh	NRP1-CendR mod	ASAP1 inh	VATPase regulator
CN1CCN(C2CC(=O)N(Cc3ccc(N4CCCC4=O)cc3)C2=O)CC1 (centres undefined)	11*	7	7	-1	-7	-3
COc1cccc(OCC(=O)NNC(=O)Cc2cccs2)c1	14*	-1	-1	-9	-2	0
CCNC(=O)C1(C)CCN(C(=O)c2cccc(C(F)(F)F)c2)C1 (centres undefined)	.	1	?	-3	-8	.
CCc1ccc(Cn2nnc(C(=O)Nc3ccc(OC)cc3OC)c2N)cc1	12*	-7	2	-1	-7	4
Cc1noc(C)c1S(=O)(=O)NC(=O)C1(C)CCN1C(=O)C1(c2ccc(Cl)cc2)CCC1 (centres undefined)	.	-7	0	15	0	.
Cc1ccc(S(=O)(=O)N2CCN(C(=O)COC(=O)c3cccnc3Cl)CC2)c(C)c1	13*	-18	4	3	-5	0
CCOC(=O)Cc1csc(NC(=O)COc2ccccc2)n1	11*	-17	2	23	-4	0
COc1ccc(-c2cc3ccccc3oc2=O)cc1NC(=O)c1ccc(Br)o1	0	14	0	-15	12	.
CC(=O)NCC1COc2ccccc2O1 (centres undefined)	1	8	-3	-2	-10	.
O=C(O)c1ccc(CS(=O)(=O)Cc2ccccc2F)o1	9.0*	-2	-1	4	-13	0
Cc1ccc(C2(C)NC(=O)N(CC(=O)NNC(=O)c3cc(C)oc3C)C2=O)cc1 (centres undefined)	-2	-3	10	7	6	.
NC(=O)CSc1nnc(-c2ccc3c(c2)OCO3)o1	5.5*	0	0	-8	1	1
CC[N+]1(C)CCC(O)(/C=C/c2ccccc2)C(C(=O)/C=C/c2ccccc2)C1 (centres undefined)	6	0	43	0	-8	.
Cc1nn(CC#N)c(=O)n1-c1ccc(Cl)cc1	1	8	-2	3	3	-4
COc1ccc(C)cc1NC(=O)c1ccccc1N(C)S(=O)(=O)c1ccccc1	10	-16	29	-1	0	.
c1ccc(-c2ccccc2C2Cc3nnccc3CN2)cc1 (centres undefined)	.	-8	.	.	0	.
Cc1cc(C)nc(/N=C(\N)Nc2ccc(OCc3ccccc3)cc2)n1	-1	3	0	7	6	.
C=CCc1ccc(OCCOCCN(C)C)c(OC)c1	12*	16	-1	8	-2	-1
CN1CCCCC(NC(=O)CCl)C1=O (centres undefined)	.	7	.	.	11	.
Cc1ccc(C(=O)NNC(=O)c2ccco2)cc1	17*	8	1	0	13	0
Cc1csc2c(SCC(=O)NNC(=O)C(Cl)Cl)ncnc12	12*	6	-2	-10	-1	-4
COc1ccccc1CNc1nc(NCc2ccccc2)nc2ccsc12	.	14	25	-2	12	.
OCCN(CCO)Cc1csc2ccccc12	12*	-5	-2	6	0	0
CN1CCc2c(sc(N)c2C(=O)O)C1	9.6*	11	-2	5	-17	1
CN(c1ccc(C(=O)N2CCCCC2)cc1)S(=O)(=O)c1cccs1	0	-6	0	5	-16	.
SMILES	V-ATPase pHluor	ARFGAP1 inh	Exocytosis inh	NRP1-CendR mod	ASAP1 inh	VATPase regulator
COc1ccc(OC)c(NC(=O)c2ccc(NC(C)=O)cc2)c1	1	-5	-2	0	-4	.
O=C(CSc1nnc(-c2ccccc2)o1)N1CCCCC1	1	19	6	8	4	-12
COc1ccc(S(=O)(=O)NCC2CCCN(C(=O)C3CCCC3)C2)cc1 (centres undefined)	0	8	-1	-16	7	.
Cc1cccc2c1CCCC2=O	12*	1	4	-10	12	-4
O=C1Cn2nnc(-c3ccccc3)c2C2c3cc(Br)ccc3CCN12 (centres undefined)	.	-4	.	.	-13	.
CN(C)CCN(C(=O)c1ccc2c(c1)OCCO2)c1nc2cc3c(cc2s1)OCO3	7	-3	-15	25*	15	.
CCOc1cccc(NC(=O)/C(C#N)=C\c2cn(CC(=O)O)c3ccccc23)c1	-1	11	-5	-33	9	.
CCC(=O)C1CCCN(C(=O)c2cccc(OC3CCN(S(C)(=O)=O)CC3)c2)C1 (centres undefined)	12*	.	14	2	.	-1
CCCCc1c(-c2ccccc2OC)ncn1Cc1ccc([N+](=O)[O-])cc1	.	-13	.	.	3	.
COc1ccc(OC)c(NC(=O)c2ccc(OC3CSC3)cc2)c1	13*	-9	4	12	-6	-2
COc1ccccc1-c1cc(C(=O)NCCc2ccccc2)no1	13*	3	3	0	6	0
O=C(N/N=C/c1cc2c(cc1Br)OCO2)c1ccccn1	4	3	-6	5	4	.
COc1ccc(NS(=O)(=O)c2ccc(C)c(C(=O)NCC(c3ccco3)N3CCCCC3)c2)cc1 (centres undefined)	9.9*	12	4	3	16	-2
NNC(=O)COc1cccc(C(F)(F)F)c1	12*	-3	-5	2	4	3
CCc1nn(CC(=O)N2CCCCCC2)c(=O)c2cc3ccccc3n12	13*	9	-4	2	-5	1
Cc1occc1C(=O)N/N=C/c1sc(N2CCOCC2)nc1-c1ccccc1	10*	-10	-5	9	7	1
O=C(N/N=C/c1ccc(-c2cccc([N+](=O)[O-])c2)o1)[C@H]1C[C@@H]1c1ccccc1	0	10	-1	6	-1	.
Cc1ccc(N)c([N+](=O)[O-])c1	-1	-10	-2	-5	-3	.
Cc1ccc(S(=O)(=O)/N=C2\C=C(Nc3ccc(O)cc3)C(=O)c3ccccc32)cc1	-3	.	.	10	.	.
CCn1c(C)cc2c(c1=O)C(c1ccncc1)C(C#N)=C(N)O2 (centres undefined)	5	-13	7	-13	-5	.
C#CCOCCOCCOCCNc1nc(N2CCN(C(=O)Cn3cc(CC(C)O)nn3)CC2)nc(N2CCN(C(=O)[C@H]([C@@H](C)CC)n3cc(CCCN=C(N)N)nn3)CC2)n1 (some centres undefined)	-2	-11	-2	4	-7	.
CN(CCC1CCOCC1)Cc1nc(Cc2ccccc2F)no1	11*	9	2	3	1	-3
CC(=O)Nc1ccc(S(=O)(=O)n2cnc(C)c2)cc1	-2	-5	-1	4	13	.
COCCNC(=S)N(C)[C@H]1C[C@H]2c3[nH]c4cccc(-c5ccccc5)c4c3CCN2C(=O)[C@H]1[C@H](C)O	.	12	.	.	6	.
Cc1ccc(CSCC(=O)N2CCN(c3ccc(F)cc3)CC2)cc1	12*	-8	-2	8	-4	0
